# Source: the M2OR odorant receptor database
# What was measured:
# Conditions in all cases: stereoisomer not certain
# Or1m1 (Mus musculus) = target: T1, Or1m1 (Mus musculus) (UniProt Q8VFM9)
# T1 sequence (whole entry): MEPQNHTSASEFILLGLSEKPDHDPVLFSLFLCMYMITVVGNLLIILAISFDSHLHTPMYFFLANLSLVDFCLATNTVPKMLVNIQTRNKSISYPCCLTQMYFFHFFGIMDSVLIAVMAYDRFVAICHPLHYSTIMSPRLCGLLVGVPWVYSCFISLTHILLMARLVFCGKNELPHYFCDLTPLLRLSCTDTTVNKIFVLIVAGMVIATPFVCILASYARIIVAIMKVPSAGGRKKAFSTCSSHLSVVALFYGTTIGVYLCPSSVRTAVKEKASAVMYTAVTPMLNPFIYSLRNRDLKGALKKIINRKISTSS
# Summary of the method: (§1)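 Assay methods differ from source to source, frequently being transient luciferase assays in mammalian cell lines. For each receptor–molecule pair, the label responsive (active) applies when the original authors judged the measured signal statistically different from baseline, and non-responsive (inactive) applies otherwise.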
# Or2c1 (Mus musculus) = target: T2, Or2c1 (Mus musculus) (UniProt P23275)
# T2 sequence (whole entry): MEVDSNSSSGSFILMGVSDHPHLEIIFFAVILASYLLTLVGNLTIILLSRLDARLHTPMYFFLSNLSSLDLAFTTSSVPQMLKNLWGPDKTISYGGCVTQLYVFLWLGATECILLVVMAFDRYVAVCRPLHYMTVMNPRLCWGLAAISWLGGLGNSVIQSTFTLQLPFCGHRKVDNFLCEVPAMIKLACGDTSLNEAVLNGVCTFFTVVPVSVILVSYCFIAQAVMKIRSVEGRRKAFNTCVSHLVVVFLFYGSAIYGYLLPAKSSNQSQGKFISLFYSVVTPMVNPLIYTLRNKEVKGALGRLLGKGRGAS
# Summary of the method: as §1
# Or5ar1 (Mus musculus) = target: T3, Or5ar1 (Mus musculus) (UniProt Q8VGS3)
# T3 sequence (whole entry): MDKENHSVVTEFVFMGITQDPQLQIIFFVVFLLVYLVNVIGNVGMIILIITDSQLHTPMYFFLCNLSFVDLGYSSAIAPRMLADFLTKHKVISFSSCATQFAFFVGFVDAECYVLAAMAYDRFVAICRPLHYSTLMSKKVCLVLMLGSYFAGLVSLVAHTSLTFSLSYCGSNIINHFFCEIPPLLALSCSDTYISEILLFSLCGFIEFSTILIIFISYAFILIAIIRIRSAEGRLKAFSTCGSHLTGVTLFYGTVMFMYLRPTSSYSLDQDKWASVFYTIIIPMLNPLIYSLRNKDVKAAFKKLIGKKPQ
# Summary of the method: as §1
Structure (SMILES),odorant receptor agonist call (Or1m1 (Mus musculus)),odorant receptor agonist call (Or2c1 (Mus musculus)),odorant receptor agonist call (Or5ar1 (Mus musculus))
CCCCCCCCO,inactive,inactive,inactive
O=C(c1ccccc1)c1ccccc1,inactive,inactive,inactive
CC(=O)OCC=C(C)C,inactive,inactive,active
CCCCCCCCC(=O)O,inactive,active,inactive
CCC(=O)O,inactive,inactive,inactive
CCCCCCCCS,inactive,active,inactive
CCCCC(C)=O,inactive,inactive,inactive
CCCCCC=CCCC=O,inactive,,inactive
CCCCOC=O,inactive,inactive,inactive
CC(=O)Oc1ccccc1,inactive,inactive,inactive
CCCCCC(=O)CC,inactive,inactive,inactive
CCCCCCC(C)=O,inactive,inactive,inactive
C=C(C)C1CCC(C)C(=O)C1 (stereo not given),inactive,inactive,inactive
CC(=O)OCc1ccccc1,inactive,inactive,inactive
CCOC(=O)C(C)C,inactive,inactive,inactive
CC12CCC(CC1=O)C2(C)C (stereo not given),inactive,inactive,inactive
O=C1CCOc2ccccc21,inactive,inactive,inactive
CC(=O)C=CC1=C(C)CCCC1(C)C,inactive,,inactive
CCCCCCCCCCOC(C)=O,inactive,,inactive

Structure (SMILES),odorant receptor agonist call (Or1m1 (Mus musculus)),odorant receptor agonist call (Or2c1 (Mus musculus)),odorant receptor agonist call (Or5ar1 (Mus musculus))
O=C(O)C1CCC1,inactive,,inactive
OCC=Cc1ccccc1,inactive,,inactive
CCCC=O,inactive,,inactive
COc1ccccc1,inactive,,inactive
CCC=CCCCCC=O,inactive,,inactive
CCCCCCC(C)O (stereo not given),inactive,,inactive
O=C(O)CCCCCBr,inactive,,inactive
CC(C)=C1CCC(C)CC1=O (stereo not given),inactive,,inactive
Cc1ccccc1OC(=O)C(C)C,inactive,,inactive
OCCc1ccccc1,inactive,,inactive
CCCCCC(=Cc1ccccc1)C(OC)OC,inactive,,active
CCN(CC)CC,inactive,,inactive
C=C(C)C1CCC2(C)OC2C1 (stereo not given),inactive,,inactive
CC=CC(=O)C1=C(C)CCCC1(C)C,inactive,,inactive
C=CC(=O)CCCCC,inactive,,inactive
CCCCCC(C=O)=Cc1ccccc1,inactive,,inactive
CCCCCCC=CC=O,inactive,,inactive
CCCCCCC(C=O)=Cc1ccccc1,inactive,,inactive
